The results in this text go back to ChEMBL document CHEMBL3596166, “Bisabolane-Type Sesquiterpenoids from the Whole Plant of Parasenecio rubescens” (J Nat Prod, 2015).

The subject of one test is Escherichia coli. In words: Antibacterial activity against Escherichia coli assessed as growth inhibition at 200 ug/ml after 24 hrs by paper disk diffusion method. Conditions: read-out: DIZ. The format is functional. The procedure, abridged: (§1)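 Paper disk diffusion. About 0.1 mL of sample at 200 μg/mL applied to a 6 mm paper disk, air-dried, then placed on the inoculated culture dish and incubated 24 h at 37 °C. Read-out is inhibitory zone diameter (IZD). Penicillin G disks served as control for S. aureus and streptomycin disks for E. coli. Run in duplicate.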
Background: A growth-free zone around the sample is the usual read-out of agar diffusion tests.

Another test deals with Staphylococcus aureus. In words: Antibacterial activity against Staphylococcus aureus assessed as growth inhibition at 200 ug/ml after 24 hrs by paper disk diffusion method. It counts as functional. The note with it: read-out: DIZ. The procedure, abridged: as §1
For the next test, the system named is B16. In words: Cytotoxicity against mouse B16 cells assessed as inhibition of cell viability after 24 hrs by MTT assay. The note with it: B16, 24 h. It counts as functional, cell-based. For orientation: Formazan colour is commonly taken as a measure of viable cells.
For the next test, the system named is HepG2. Kind of test: Cytotoxicity against human HepG2 cells assessed as inhibition of cell viability after 24 hrs by MTT assay. The format is functional, cell-based. Conditions: HepG2, 24 h.
Another test has as its system MCF7. Kind of test: Cytotoxicity against human MCF7 cells assessed as inhibition of cell viability after 24 hrs by MTT assay. The format is functional, cell-based. Conditions: MCF7, 24 h.

Regarding `C=C(C)C(O)CC(OC(=O)/C(C)=C\C)C(=C)[C@H]1[C@H](O)[C@H](OC(=O)/C(C)=C\C)[C@@](C)(O)[C@H](O)[C@@H]1OC(=O)/C=C(\C)CC` (some centres not stated), the zone of inhibition at 200 µg/mL in the test with Escherichia coli was found to be 8 mm; in the test on Staphylococcus aureus, 9 mm. The IC50 in the test with B16 was 39.7 µM; with HepG2, 71.5 µM; in the test with MCF7 it was 78.9 µM.
For `C=C(C(CC(O)C(C)(C)OC)OC(=O)/C(C)=C\C)[C@H]1[C@H](OC(=O)/C(C)=C\C)[C@H]2O[C@@]2(C)[C@@H](OC(=O)/C(C)=C\C)[C@H]1OC(C)=O` (some centres not stated), the results for the IC50 with B16, in the test on HepG2 and in the test with MCF7 were 49.6 µM, 96.6 µM and 56.2 µM, respectively.
With `C=C(C(CC(O)C(C)(C)O)OC(=O)/C(C)=C\C)[C@H]1[C@H](OC(=O)/C(C)=C\C)[C@H]2O[C@@]2(C)[C@@H](OC(=O)/C(C)=C\C)[C@H]1OC(C)=O` (some centres not stated), the figures for the IC50 in the test on B16, in the test with HepG2 and in the test with MCF7 were 42.5 µM, 40.8 µM and 79.4 µM, respectively.
For `C=C(C1CC(O)C(C)(C)O1)[C@H]1[C@H](OC(=O)/C(C)=C\C)[C@H]2O[C@@]2(C)[C@@H](OC(C)=O)[C@H]1OC(C)=O` (some centres not stated), the zone of inhibition at 200 µg/mL in the test with Escherichia coli and in the test with Staphylococcus aureus was 8 mm throughout.
Regarding `COc1cccc2c1C(=O)c1c(O)c3c(c(O)c1C2=O)C[C@@](O)(C(=O)CO)C[C@@H]3O[C@H]1C[C@H](N)[C@H](O)[C@H](C)O1` [DOXORUBICIN], the IC50 in the test with B16 came to 17.7 µM; in the test with HepG2, 23.2 µM.
Turning to `CC1(C)S[C@@H]2[C@H](NC(=O)Cc3ccccc3)C(=O)N2[C@H]1C(=O)O` [PENICILLIN G], in the test with Staphylococcus aureus, the zone of inhibition at 200 µg/mL amounted to 25 mm.
On to `CN[C@@H]1[C@H](O[C@H]2[C@H](O[C@H]3[C@H](O)[C@@H](O)[C@H](N=C(N)N)[C@@H](O)[C@@H]3N=C(N)N)O[C@@H](C)[C@]2(O)C=O)O[C@@H](CO)[C@H](O)[C@H]1O` [STREPTOMYCIN], for which the zone of inhibition at 200 µg/mL in the test on Escherichia coli is 18 mm.

The term IC50 denotes the concentration at which inhibition is half-maximal.
